Test results as given in PMC3969268 (Journal of medicinal chemistry, 2012).

Columns and labels:
[1] = molecular target: S. aureus FtsZ (SaFtsZ), wild-type (Staphylococcus aureus, UniProt P0A031); format: binding
E. coli FtsZ (EcFtsZ) = E. coli FtsZ (EcFtsZ) (Escherichia coli, UniProt P0A9A6); experiment: Fluorescence anisotropy determination of compound-FtsZ binding affinity, EcFtsZ
[2] = molecular target: E. faecalis FtsZ (EfFtsZ) (Enterococcus faecalis, UniProt O08439); experiment: Fluorescence anisotropy determination of compound-FtsZ binding affinity, EfFtsZ; conditions: EfFtsZ
E. faecalis FtsZ (EfFtsZ), sequence (O08439 whole entry): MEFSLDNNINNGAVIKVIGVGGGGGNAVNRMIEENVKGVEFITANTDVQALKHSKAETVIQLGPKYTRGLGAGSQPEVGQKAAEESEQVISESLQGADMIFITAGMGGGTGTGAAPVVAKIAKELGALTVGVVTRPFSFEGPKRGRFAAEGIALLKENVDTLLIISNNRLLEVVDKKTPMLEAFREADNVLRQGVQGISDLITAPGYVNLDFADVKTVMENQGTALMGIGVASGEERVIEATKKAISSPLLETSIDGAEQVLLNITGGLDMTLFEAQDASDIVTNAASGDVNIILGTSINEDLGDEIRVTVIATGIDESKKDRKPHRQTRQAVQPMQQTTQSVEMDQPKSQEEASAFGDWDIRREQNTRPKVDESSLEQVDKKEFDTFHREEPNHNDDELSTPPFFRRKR

EfFtsZ = EfFtsZ (Enterococcus faecalis, UniProt O08439); experiment: FtsZ polymerization light-scattering; format: biochemical, E. faecalis; conditions: 40 μg/mL compound or comparator drug
EfFtsZ, sequence (O08439 whole entry): as above

S. aureus 8325-4 (MSSA) = experiment: MIC broth microdilution, S. aureus 8325-4; format: cell-based; conditions: 24 h
[3] = system: S. aureus ATCC 49951 (MSSA); experiment: MIC broth microdilution, S. aureus ATCC 49951; format: cell-based; conditions: Staphylococcus aureus, ATCC49951|MSSA, 24 h
S. aureus 8325-4 = experiment: Minimum bactericidal concentration; format: cell-based
[4] = molecular target: MAP-rich porcine β-tubulin (70% β-tubulin, 30% MAPs) (Sus scrofa, UniProt P02554); experiment: Tubulin polymerization light-scattering; format: biochemical; conditions: 10 μg/mL; 2 mg/mL porcine β-tubulin, 1 mM GTP, 37 °C
MAP-rich porcine β-tubulin (70% β-tubulin, 30% MAPs), sequence (P02554 whole entry): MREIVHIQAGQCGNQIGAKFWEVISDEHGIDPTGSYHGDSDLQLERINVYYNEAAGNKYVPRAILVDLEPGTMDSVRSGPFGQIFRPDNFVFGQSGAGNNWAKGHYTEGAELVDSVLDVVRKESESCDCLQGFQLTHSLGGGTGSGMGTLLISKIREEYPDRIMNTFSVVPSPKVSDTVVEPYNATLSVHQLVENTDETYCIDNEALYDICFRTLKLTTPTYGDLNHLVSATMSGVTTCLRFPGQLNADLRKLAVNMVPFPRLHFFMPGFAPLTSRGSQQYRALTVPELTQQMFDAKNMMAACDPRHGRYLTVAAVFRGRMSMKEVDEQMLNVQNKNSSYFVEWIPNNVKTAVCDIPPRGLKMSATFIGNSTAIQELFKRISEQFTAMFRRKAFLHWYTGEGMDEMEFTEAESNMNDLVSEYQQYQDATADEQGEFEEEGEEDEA
MAP-rich porcine β-tubulin (70% β-tubulin, 30% MAPs), sequence (P02550 whole entry partner): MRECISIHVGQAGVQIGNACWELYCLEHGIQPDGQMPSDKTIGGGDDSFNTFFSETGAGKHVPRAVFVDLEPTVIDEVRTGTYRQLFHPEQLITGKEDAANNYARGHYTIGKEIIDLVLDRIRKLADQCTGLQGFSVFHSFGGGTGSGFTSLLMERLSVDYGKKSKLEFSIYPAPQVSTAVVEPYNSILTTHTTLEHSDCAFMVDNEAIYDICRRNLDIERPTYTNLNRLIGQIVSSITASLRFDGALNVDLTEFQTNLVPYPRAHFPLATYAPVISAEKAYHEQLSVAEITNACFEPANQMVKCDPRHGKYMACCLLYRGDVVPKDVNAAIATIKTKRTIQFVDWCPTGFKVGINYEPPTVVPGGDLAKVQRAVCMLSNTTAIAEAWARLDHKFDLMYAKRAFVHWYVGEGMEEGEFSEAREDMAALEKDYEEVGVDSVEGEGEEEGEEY

SaFtsZ = molecular target: T1, SaFtsZ (Staphylococcus aureus, UniProt P0A031); experiment: FtsZ polymerization light-scattering; format: biochemical, S. aureus; conditions: SaFtsZ; 40 μg/mL compound or comparator drug
T1 sequence (P0A031 1-390): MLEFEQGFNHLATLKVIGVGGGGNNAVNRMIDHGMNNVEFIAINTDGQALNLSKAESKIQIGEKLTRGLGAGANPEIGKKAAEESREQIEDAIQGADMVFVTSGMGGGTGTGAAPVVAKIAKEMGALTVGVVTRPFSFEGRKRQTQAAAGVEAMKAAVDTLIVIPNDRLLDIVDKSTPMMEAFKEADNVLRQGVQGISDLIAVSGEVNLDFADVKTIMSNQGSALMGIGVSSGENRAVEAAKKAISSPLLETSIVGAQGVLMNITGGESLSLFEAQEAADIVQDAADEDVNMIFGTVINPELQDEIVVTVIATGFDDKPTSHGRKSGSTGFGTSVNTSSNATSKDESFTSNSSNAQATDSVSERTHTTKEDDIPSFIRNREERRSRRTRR

[5] = system: S. aureus ATCC 33591 (MRSA); experiment: MIC broth microdilution, S. aureus ATCC 33591; format: cell-based; conditions: CAMH broth + 2% NaCl, 24 h, 37 °C
S. aureus Mu3 (MRSA) = experiment: MIC broth microdilution, S. aureus Mu3; format: cell-based; conditions: S. aureus Mu3 (MRSA, hetero-GISA); CAMH broth + 2% NaCl, 24 h, 37 °C
[6] = system: E. faecalis ATCC 19433 (VSE); experiment: MIC broth microdilution, E. faecalis ATCC 19433; format: cell-based; conditions: CAMH broth, 24 h, 37 °C
[7] = system: E. faecalis ATCC 51575 (VRE); experiment: MIC broth microdilution, E. faecalis ATCC 51575; format: cell-based; conditions: CAMH broth, 24 h, 37 °C
EcFtsZ = EcFtsZ (Escherichia coli, UniProt P0A9A6); experiment: FtsZ polymerization light-scattering; format: biochemical, E. coli; conditions: 40 μg/mL compound or comparator drug
EcFtsZ, sequence (P0A9A6 whole entry): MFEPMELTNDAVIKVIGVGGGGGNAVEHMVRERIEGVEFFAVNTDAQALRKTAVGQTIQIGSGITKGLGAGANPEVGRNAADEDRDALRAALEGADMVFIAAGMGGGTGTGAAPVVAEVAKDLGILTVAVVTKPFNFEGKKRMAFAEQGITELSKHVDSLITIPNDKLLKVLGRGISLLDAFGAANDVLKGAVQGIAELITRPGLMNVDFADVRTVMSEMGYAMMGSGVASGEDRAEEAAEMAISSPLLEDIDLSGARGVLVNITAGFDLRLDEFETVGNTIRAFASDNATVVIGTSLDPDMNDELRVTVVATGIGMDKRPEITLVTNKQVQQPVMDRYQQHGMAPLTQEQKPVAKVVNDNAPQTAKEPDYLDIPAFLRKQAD

[8] = molecular target: SaFtsZ-bound BoGTPγS (GTP binding pocket) (Staphylococcus aureus, UniProt P0A031); experiment: BoGTPγS fluorescence anisotropy competition assay, SaFtsZ; conditions: 1 μM BoGTPγS, 5 μM FtsZ, competitor 0 to 40 μM
In short: (§1)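 Competition anisotropy assay: 1 μM BODIPY-GTPγS with 0 or 5 μM FtsZ, plus test compound or unlabeled GTP (0–40 μM), in 50 mM Tris·HCl pH 7.4, 50 mM KCl, 2 mM magnesium acetate. After 5 min at 25 °C, probe anisotropy was read (ex 488/em 510 nm, 4 nm bandwidths), compared with FtsZ-free probe. Triplicates averaged.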

[9] = molecular target: EcFtsZ-bound BoGTPγS (GTP binding pocket) (Escherichia coli, UniProt P0A9A6); experiment: BoGTPγS fluorescence anisotropy competition assay, EcFtsZ; parameters: species or system E. coli; conditions: 1 μM BoGTPγS, 5 μM FtsZ, competitor 0 to 40 μM
EcFtsZ-bound BoGTPγS (GTP binding pocket), sequence (P0A9A6 whole entry): as above
In short: as §1

[10] = molecular target: EfFtsZ-bound BoGTPγS (GTP binding pocket) (Enterococcus faecalis, UniProt O08439); experiment: BoGTPγS fluorescence anisotropy competition assay, EfFtsZ; parameters: species or system E. faecalis; conditions: 1 μM BoGTPγS, 5 μM FtsZ, competitor 0 to 40 μM
EfFtsZ-bound BoGTPγS (GTP binding pocket), sequence (O08439 whole entry): as the sequence (O08439 whole entry) above

E. coli FtsZ (EcFtsZ), sequence (P0A9A6 whole entry): as the sequence (P0A9A6 whole entry) above

CC(C)(C)c1ccc(-c2cc(CNC(=N)N)ncn2)cc1 [compound 15, 1-((6-(4-(tert-Butyl)phenyl)pyrimidin-4-yl)methyl)guanidine]
binding to FtsZ (qualitative; Kd not quantifiable) [1]: weak nature of the binding interactions | binding to FtsZ (qualitative; Kd not quantifiable) (E. coli FtsZ (EcFtsZ)): weak nature of the binding interactions | binding to FtsZ (qualitative; Kd not quantifiable) [2]: weak nature of the binding interactions | AcrAB efflux pump substrate (inferred from MIC N43 vs W4573) (E. coli N43 (acrA1)): substrates of the AcrAB efflux pump

CN[C@H](CC(C)C)C(=O)N[C@H]1C(=O)N[C@@H](CC(N)=O)C(=O)N[C@H]2C(=O)N[C@H]3C(=O)N[C@H](C(=O)N[C@H](C(=O)O)c4cc(O)cc(O)c4-c4cc3ccc4O)[C@H](O)c3ccc(c(Cl)c3)Oc3cc2cc(c3O[C@@H]2O[C@H](CO)[C@@H](O)[C@H](O)[C@H]2O[C@H]2C[C@](C)(N)[C@H](O)[C@H](C)O2)Oc2ccc(cc2Cl)[C@H]1O.Cl [vancomycin]
extent of stimulation of FtsZ polymerization (A340) (EfFtsZ): negligible impact | MIC (S. aureus 8325-4 (MSSA); Staphylococcus aureus, MSSA): 0.5 µg/mL | MIC [3]: 0.5 µg/mL | MBC/MIC (S. aureus 8325-4): 2

COC(=O)Nc1nc2cc(C(=O)c3cccs3)ccc2[nH]1 [nocodazole]
impact on tubulin polymerization (A340) [4]: expected inhibitory impact

oxacillin
extent of stimulation of FtsZ polymerization (A340) (SaFtsZ): negligible impact | MIC (S. aureus 8325-4 (MSSA); S. aureus 8325-4 (MSSA), CAMH broth, 37 °C, ≥90% growth inhibition): 0.063 µg/mL | MIC [5]: >64.0 µg/mL | MIC (S. aureus Mu3 (MRSA)): >64.0 µg/mL | MIC [6]: 8.0 µg/mL | MIC [7]: 64.0 µg/mL

CC1(C)S[C@@H]2[C@H](NC(=O)[C@H](N)c3ccccc3)C(=O)N2[C@H]1C(=O)[O-].[Na+] [ampicillin, reference compound]
extent of stimulation of FtsZ polymerization (A340) (EcFtsZ): negligible impact

Nc1nc2c(ncn2[C@@H]2O[C@H](COP(=O)(O)OP(=O)(O)OP(=O)(O)O)[C@@H](O)[C@H]2O)c(=O)[nH]1 [GTP, reference compound]
effect on anisotropy of FtsZ-bound BoGTPγS [8]: marked, concentration-dependent decrease | effect on anisotropy of FtsZ-bound BoGTPγS [9]: marked, concentration-dependent decrease | effect on anisotropy of FtsZ-bound BoGTPγS [10]: marked, concentration-dependent decrease
